Data on 1 molecule can be found in ChEMBL document CHEMBL5260824, “9-Deazapurines as Broad-Spectrum Inhibitors of the ABC Transport Proteins P-Glycoprotein, Multidrug Resistance-Associated Protein 1, and Breast Cancer Resistance Protein” (J Med Chem, 2017).

One test concerns H69AR. Description: Inhibition of cell growth in Daunorubicin resistant human NCI-H69AR cells expressing MRP1 measured for 72 hrs by MTT assay. The test is classed as functional. An outline of the steps:
(§1)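 Reversal assay: resistant lines (A2780/ADR, H69AR, MDCK II BCRP) and parental lines seeded as for MTT assay with modulator solutions of 1, 10 and 100 µM added (final 0.1, 1, 10 µM) and daunorubicin (P-gp, MRP1) or SN-38 (BCRP) at final 10 nM–10 µM. 72 h, MTT read-out; GI50 by variable-slope fit. Resistance factor = resistant/sensitive GI50; potentiation factor = GI50 without/with modulator.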

The nature of test [1]: Inhibition of cell growth in Daunorubicin resistant human A2780 ADR cells expressing P-gp measured for 72 hrs by MTT assay. It counts as functional. In short, it runs like this: as §1
The nature of test [2]: Inhibition of daunorubicin sensitive human A2780 ADR cells expressing P-gp measured for 72 hrs by MTT assay. The test is classed as functional. An outline of the steps:
as §1

Test [3] can be described thus: Inhibition of daunorubicin sensitive human NCI-H69AR cells expressing MRP1 measured for 72 hrs by MTT assay. The test is classed as functional. In short, it runs like this: as §1
Background: Tetrazolium assays rely on reduction of a dye to a coloured formazan, in cell work by metabolically active cells.

Test [4] can be described thus: Resistance factor, ratio of GI50 for inhibition of cell growth in daunorubicin resistant human NCI-H69AR cells expressing MRP1 to GI50 for inhibition of daunorubicin sensitive human NCI-H69 cells.
Test [5] can be described thus: Resistance factor, ratio of GI50 for inhibition of cell growth in daunorubicin resistant human A2780 ADR cells expressing P-gp measured for 72 hrs by MTT assay to GI50 for inhibition of daunorubicin sensitive human A2780 cells measured for 72 hrs by MTT assay.

The GI50 is the concentration at which growth is held to half of that of the control. Read a low GI50 as more potent growth inhibition. With `COc1cccc2c1C(=O)c1c(O)c3c(c(O)c1C2=O)C[C@@](O)(C(C)=O)C[C@@H]3O[C@H]1C[C@H](N)[C@H](O)[C@H](C)O1` [DAUNORUBICIN], the GI50 in the test with H69AR stood at 3.84 µM; in test [1], 575 nM; in test [2], 10 nM; in test [3] it was 361 nM. Also, the RatioGI50 in test [4] is listed as 11; in test [5] it was 54.
